Data: ChEMBL document CHEMBL4665831, “Ultrapotent Inhibitor of Clostridioides difficile Growth, Which Suppresses Recurrence In Vivo” (J Med Chem, 2020)

Columns and labels:
[1] = Selectivity ratio of MIC for antibacterial activity against Bacteroides dorei HM-719 to antibacterial activity against Clostridioides difficile NR-13435 isolate 9; assay type: ADME
[2] = Apparent permeability across apical to basolateral side in human Caco-2 cells; assay type: ADME, cell-based
Procedure, shortened: (§1)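 Bidirectional Caco-2 monolayer transport was run by a contract lab. Papp = (V_R·C_R,end/Δt)·1/[A·(C_D,mid − C_R,mid)]. Donor mid-point is the mean of the 0-min and end donor concentrations; receiver mid-point is half the end receiver concentration. Concentrations were taken as LC peak areas.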

[3] = Selectivity ratio of MIC for antibacterial activity against Bacteroides fragilis HM-711 to antibacterial activity against Clostridioides difficile NR-13435 isolate 9; assay type: ADME
Phocaeicola dorei = assay: Antibacterial activity against Bacteroides dorei HM-719 assessed as reduction in microbial growth after 48 hrs by broth microdilution method; assay type: organism-based
Procedure, shortened: (§2)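 Gut commensal MICs by broth microdilution: a 0.5 McFarland suspension was diluted to ~5 × 10^5 CFU/mL in BHIS broth (Bacteroides) or MRS broth (Lactobacillus). Agents were serially diluted and incubated 48 h at 37°C. MIC was read by visual inspection of growth.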

[4] = Selectivity ratio of MIC for antibacterial activity against Bacteroides fragilis HM-709 to antibacterial activity against Clostridioides difficile ATCC 43255; assay type: ADME
Lactobacillus gasseri = assay: Antibacterial activity against Lactobacillus gasseri HM-400 assessed as reduction in microbial growth after 48 hrs by broth microdilution method; procedure, shortened: as §2
[5] = Selectivity ratio of MIC for antibacterial activity against Bacteroides fragilis HM-709 to antibacterial activity against Clostridioides difficile NR-13435 isolate 9; assay type: ADME
Lactobacillus crispatus [6] = assay: Antibacterial activity against Lactobacillus crispatus HM-103 assessed as reduction in microbial growth after 48 hrs by broth microdilution method; procedure, shortened: as §2
[7] = Selectivity ratio of MIC for antibacterial activity against Bacteroides fragilis HM-709 to antibacterial activity against Clostridioides difficile NR-32891 P13; assay type: ADME
[8] = Selectivity ratio of MIC for antibacterial activity against Bacteroides dorei HM-719 to antibacterial activity against Clostridioides difficile NR-32904 P30; assay type: ADME
[9] = Selectivity ratio of MIC for antibacterial activity against Bacteroides fragilis HM-711 to antibacterial activity against Clostridioides difficile NR-32904 P30; assay type: ADME
Clostridioides difficile [10] = assay: Potency index, ratio of vancomycin MIC to test compound MIC for antibacterial activity against Clostridioides difficile NR-32895 P19; assay type: functional
[11] = Apparent permeability across basolateral to apical side in human Caco-2 cells; assay type: ADME, cell-based; procedure, shortened: as §1
Lactobacillus crispatus [12] = assay: Antibacterial activity against Lactobacillus crispatus HM-371 assessed as reduction in microbial growth after 48 hrs by broth microdilution method; procedure, shortened: as §2
[13] = Selectivity ratio of MIC for antibacterial activity against Bacteroides fragilis HM-711 to antibacterial activity against Clostridioides difficile NR-13432 isolate 6; assay type: ADME
[14] = Selectivity ratio of MIC for antibacterial activity against Bacteroides fragilis HM-711 to antibacterial activity against Clostridioides difficile ATCC 43255; assay type: ADME
[15] = Selectivity ratio of MIC for antibacterial activity against Bacteroides fragilis HM-709 to antibacterial activity against Clostridioides difficile NR-13432 isolate 6; assay type: ADME
Clostridioides difficile [16] = assay: Antimicrobial activity against Clostridioides difficile ATCC 43255 assessed as reduction in microbial growth after 48 hrs by broth microdilution method; assay type: functional
Procedure, shortened: (§3)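 Broth microdilution: a 0.5 McFarland suspension was diluted in brain heart infusion supplemented (BHIS) broth to ~5 × 10^5 CFU/mL. Agents were serially diluted and plates incubated anaerobically at 37°C for 48 h.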

Clostridioides difficile [17] = assay: Potency index, ratio of vancomycin MIC to test compound MIC for antibacterial activity against Clostridioides difficile NR-32904 P30; assay type: functional
[18] = Selectivity ratio of MIC for antibacterial activity against Bacteroides fragilis HM-711 to antibacterial activity against Clostridioides difficile NR-32883 P2; assay type: ADME
Clostridioides difficile [19] = assay: Potency index, ratio of vancomycin MIC to test compound MIC for antibacterial activity against Clostridioides difficile NR-32883 P2; assay type: functional
[20] = Selectivity ratio of MIC for antibacterial activity against Bacteroides dorei HM-719 to antibacterial activity against Clostridioides difficile NR-32895 P19; assay type: ADME
[21] = Selectivity ratio of cytotoxicity against human Caco-2 cells to MIC for antibacterial against clostridioides difficile ATCC BAA 1801; assay type: toxicity, cell-based
Clostridioides difficile [22] = assay: Potency index, ratio of vancomycin MIC to test compound MIC for antibacterial activity against Clostridioides difficile NR-13435 isolate 9; assay type: functional
[23] = Selectivity ratio of MIC for antibacterial activity against Bacteroides dorei HM-719 to antibacterial activity against Clostridioides difficile NR-32891 P13; assay type: ADME
Clostridioides difficile [24] = assay: Antimicrobial activity against Clostridioides difficile ATCC 43255 assessed as drug resistance by measuring frequency of mutation at 20 times of MIC after 48 hrs; assay type: functional
Clostridioides difficile [25] = assay: Potency index, ratio of vancomycin MIC to test compound MIC for antibacterial activity against Clostridioides difficile NR-32891 P13; assay type: functional
Clostridioides difficile [26] = assay: Antimicrobial activity against Clostridioides difficile ATCC 43255 assessed as drug resistance by measuring frequency of mutation at 15 times of MIC after 48 hrs; assay type: functional
Caco-2 = assay: Cytotoxicity against human Caco-2 cells assessed as reduction in cell viability at >64 ug/ml after 2 hrs by MTS assay; assay type: cell-based; settings: caco-2, 2 h, dose >64 µg/ml
Procedure, shortened: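 Caco-2 cells were exposed to compound for 2 h, then to MTS reagent for 4 h, and absorbance was read at 490 nm. Testing was in triplicate, and viability was expressed as percent of DMSO-treated cells.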

[27] = Selectivity ratio of MIC for antibacterial activity against Bacteroides dorei HM-719 to antibacterial activity against Clostridioides difficile NR-13432 isolate 6; assay type: ADME
Bacteroides fragilis = assay: Antibacterial activity against Bacteroides fragilis HM-709 assessed as reduction in microbial growth after 48 hrs by broth microdilution method; assay type: organism-based; procedure, shortened: as §2
Escherichia coli = assay: Antimicrobial activity against Escherichia coli JW55031 harboring TolC mutant assessed as reduction in microbial growth after 48 hrs by CLSI based broth microdilution method; assay type: functional
Procedure, shortened: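 CLSI broth microdilution: strains were grown aerobically overnight on tryptone soy agar at 37°C. A 0.5 McFarland suspension was diluted to ~5 × 10^5 CFU/mL in cation-adjusted Mueller-Hinton broth (E. coli) or tryptone soy broth (enterococci), and agents were serially diluted.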

Clostridioides difficile [28] = assay: Antimicrobial activity against Clostridioides difficile NR-13432 isolate 6 assessed as reduction in microbial growth after 48 hrs by broth microdilution method; assay type: functional; procedure, shortened: as §3
[29] = Selectivity ratio of MIC for antibacterial activity against Bacteroides fragilis HM-709 to antibacterial activity against Clostridioides difficile NR-32895 P19; assay type: ADME
Clostridioides difficile [30] = assay: Antibacterial activity against Clostridioides difficile ATCC 43255 infected in CDI mouse model assessed as survival rate at 50 mg/kg, po for 5 days and measured on day 21 relative to control; assay type: functional; settings: ATCC 43255, po, 504 h, time 21 day
[31] = Selectivity ratio of MIC for antibacterial activity against Bacteroides dorei HM-719 to antibacterial activity against Clostridioides difficile NR-32883 P2; assay type: ADME

## O=C(Nc1nnc(-c2cc(Cl)cc(Cl)c2)o1)c1ccc(SC(F)(F)F)cc1
[1]
  Selectivity ratio: 100
[2]
  Papp: 0.2 10^-6 cm/s
[3]
  Selectivity ratio: 100
Phocaeicola dorei
  MIC: 4.6 µM
[4]
  Selectivity ratio: 100
Lactobacillus gasseri
  MIC: 36.8 µM
[5]
  Selectivity ratio: 100
Lactobacillus crispatus [6]
  MIC: 36.8 µM
[7]
  Selectivity ratio: 100
[8]
  Selectivity ratio: 100
[9]
  Selectivity ratio: 100
Clostridioides difficile [10]
  Ratio: 2.5
[11]
  Papp: 0.1 10^-6 cm/s
Lactobacillus crispatus [12]
  MIC: 36.8 µM
[13]
  Selectivity ratio: 100
[14]
  Selectivity ratio: 100
[15]
  Selectivity ratio: 100
Clostridioides difficile [16]
  MIC: 0.04 µM
Clostridioides difficile [17]
  Ratio: 2.5
[18]
  Selectivity ratio: 100
Clostridioides difficile [19]
  Ratio: 2.5
[20]
  Selectivity ratio: 100
[21]
  Selectivity ratio: > 9000
Clostridioides difficile [22]
  Ratio: 2.5
[23]
  Selectivity ratio: 100
Clostridioides difficile [24]
  Activity: <1.1 10^-9No_unit
Clostridioides difficile [25]
  Ratio: 2.5
Clostridioides difficile [26]
  Activity: <1.1 10^-9No_unit
Caco-2
  Activity: Non-Toxic
[27]
  Selectivity ratio: 100
Bacteroides fragilis
  MIC: 2.3 µM
Escherichia coli
  MIC: 9.2 µM
Clostridioides difficile [28]
  MIC: 0.07 µM
[29]
  Selectivity ratio: 100
Clostridioides difficile [30]
  survival at 50 mg/kg: 100%
[31]
  Selectivity ratio: 100
